From publication PMC9999367 (RSC Advances, 2023)
Each block holds one compound with its values, some of them ahead of it.

What was measured:
[1] = Stability of stock and working standard solutions at refrigerated conditions; type: physicochemical; conditions: for stability of stock solutions (1 mg mL^−1): refrigerator (8 °C), at least one month, DMSO/acetonitrile; for Recovery (%): 30 days at 8 °C
Method in brief: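 Stocks were made at 1 mg mL−1: analyte dissolved in 1 mL DMSO, made up with acetonitrile. They were held refrigerated at 8 °C. Working solutions were diluted in acetonitrile to 5–500 ng mL−1, with internal standard at 200 ng mL−1.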

[2] = Pharmacokinetic study in rats after single oral dose of DUV; type: in vivo, Wistar rat
Method in brief: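 Male Wistar rats (250 ± 30 g), acclimatised 7 days and fasted 12 h with free water, got one oral gavage dose of 25 mg kg−1 in 1% DMSO/saline. About 300 µL heparinised blood was drawn predose and at 0.25–12 h. Plasma was spun at 4500 rpm, 4 °C, 30 min, stored at −20 °C, then quantified by UPLC-ESI-MS/MS. Non-compartmental analysis, 5 rats.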

[3] = Stability studies of DUV in human plasma samples; type: in vitro ADME
Method in brief: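 Blank human plasma was spiked at 15, 150 and 400 ng mL−1 with internal standard at 200 ng mL−1. Exposures: ~48 h in the autosampler, ~6 h at room temperature, three −80 °C/room-temperature freeze–thaw cycles, or 60 days at −80 °C. Samples were precipitated with an equal volume of mobile phase, vortexed, spun, filtered and run by C18 UPLC-ESI-MRM. Mean of 3.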

[4] = male, Wistar, rat, plasma, po, 25 mg/kg
[5] = rat plasma, single oral 25 mg kg^−1, mean of 5

- stability of stock solutions (1 mg mL^−1) [1]: stable
Compound: Cc1cc(Nc2ncc(Cl)c(Nc3ccccc3S(=O)(=O)C(C)C)n2)c(OC(C)C)cc1C1CCNCC1 [CRB, Ceritinib]

- Cmax [2, 4]: 3800 ng/mL
- MRT [2, 4]: 1.04 h
- Tmax [2, 4]: 1.83 h
- half-life [2, 4]: 43.2 min
- k el [2, 4]: 0.000269 s⁻¹
- Area under curve ration (AUC0–t/AUC0–∞) [2, 5]: 95.69%
- Clearance (CL) [2, 5]: 0.85 L/h/kg
- Elimination half-life time (t1/2) [2, 5]: 0.72 h⁻¹
- Volume of distribution (Vd) [2, 5]: 0.88 L/kg
- Recovery (%) ([3]; 60 days at −80 °C, spiked conc. 5 ng mL^−1, mean of 3): 101.51%
- Recovery (%) ([3]; 60 days at −80 °C, spiked conc. 15 ng mL^−1, mean of 3): 99.84%
- Recovery (%) ([3]; 60 days at −80 °C, spiked conc. 150 ng mL^−1, mean of 3): 101.19%
- Recovery (%) ([3]; 60 days at −80 °C, spiked conc. 400 ng mL^−1, mean of 3): 99.87%
- Recovery (%) ([3]; Autosampler (48 h), spiked conc. 5 ng mL^−1, mean of 3): 100.12%
- Recovery (%) ([3]; Autosampler (48 h), spiked conc. 15 ng mL^−1, mean of 3): 95.89%
- Recovery (%) ([3]; Autosampler (48 h), spiked conc. 150 ng mL^−1, mean of 3): 98.42%
- Recovery (%) ([3]; Autosampler (48 h), spiked conc. 400 ng mL^−1, mean of 3): 103.28%
- Recovery (%) ([3]; Bench top (6 h), room temperature, spiked conc. 5 ng mL^−1, mean of 3): 99.52%
- Recovery (%) ([3]; Bench top (6 h), room temperature, spiked conc. 15 ng mL^−1, mean of 3): 100.21%
- Recovery (%) ([3]; Bench top (6 h), room temperature, spiked conc. 150 ng mL^−1, mean of 3): 101.43%
- Recovery (%) ([3]; Bench top (6 h), room temperature, spiked conc. 400 ng mL^−1, mean of 3): 99.26%
- time stable under autosampler storage settings ([3]; autosampler storage settings): ≥ 48 h
- recovery ([3]; human, human plasma (spiked QC samples)): 95.9 to 103%
- time stable in plasma samples on the bench ([3]; room temperature, bench): at least 6 hours
- stability during freeze–thaw cycles ([3]; three freeze–thaw cycles): stable
- stability at long-term storage ([3]; −80 °C for 60 days): stable
- Recovery (%) ([1]; spiked conc. 5 ng mL^−1, mean of 3): 96.94%
- Recovery (%) ([1]; spiked conc. 15 ng mL^−1, mean of 3): 103.24%
- Recovery (%) ([1]; spiked conc. 150 ng mL^−1, mean of 3): 101.02%
- Recovery (%) ([1]; spiked conc. 400 ng mL^−1, mean of 3): 96.27%
- stability of stock and working standard solutions ([1]; 30 days at refrigerated conditions (8 °C)): stable
- stability of stock solutions (1 mg mL^−1) [1]: stable
Compound: C[C@H](Nc1ncnc2nc[nH]c12)c1cc2cccc(Cl)c2c(=O)n1-c1ccccc1 [DUV, 8-chloro-2-phenyl-3-[(1S)-1-(7H-purin-6-ylamino)ethyl]isoquinolin-1-one]
